Results reported in ChEMBL document CHEMBL1128499, “Bisimidazoacridones and related compounds: new antineoplastic agents with high selectivity against colon tumors” (1995).

What was measured:
Assay type in all cases: functional
Conditions in all cases: Homo sapiens
[1] = tested on: SK-MEL-2; assay: The concentration of compound required for 50% cell growth inhibition which was expressed in logarithmic form was measured on SK-MEL-2 cell lines of Melanoma
Method in brief: (§1)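 NCI 60-cell-line screen, sulforhodamine B assay. Cells grown in RPMI 1640 with 5% fetal bovine serum and 2 mM L-glutamine, seeded at 5000 to 40 000 cells/well, and incubated 24 h before drug. Drug exposure lasted 48 h. Cells were then TCA-fixed, stained with 0.4% (w/v) SRB in 1% acetic acid, and the stain solubilized in 10 mM Tris base for absorbance reading. GI50 taken from dose-response curves.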

[2] = tested on: HCT-116; assay: The concentration of compound required for 50% cell growth inhibition which was expressed in logarithmic form was measured on […] cell lines of colon cancer; method in brief: as §1
[3] = tested on: K562; assay: The concentration of compound required for 50% cell growth inhibition which was expressed in logarithmic form was measured on K-562 cell lines of Leukemia; method in brief: as §1
[4] = tested on: UACC-62; assay: The concentration of compound required for 50% cell growth inhibition which was expressed in logarithmic form was measured on UACC-62 cell lines of Melanoma; method in brief: as §1
[5] = tested on: MOLT-4; assay: The concentration of compound required for 50% cell growth inhibition which was expressed in logarithmic form was measured on MOLT-4 cell lines of Leukemia; method in brief: as §1
[6] = tested on: UACC-257; assay: The concentration of compound required for 50% cell growth inhibition which was expressed in logarithmic form was measured on UACC-257 cell lines of Melanoma; method in brief: as §1
[7] = tested on: RPMI-8226; assay: The concentration of compound required for 50% cell growth inhibition which was expressed in logarithmic form was measured on RPMI-8226 cell lines of Leukemia; method in brief: as §1
[8] = tested on: CCRF-CEM; assay: The concentration of compound required for 50% cell growth inhibition which was expressed in logarithmic form was measured on CCRF-CEM cell lines of Leukemia; method in brief: as §1
[9] = tested on: HCT-15; assay: The concentration of compound required for 50% cell growth inhibition which was expressed in logarithmic form was measured on HCT-15 cell lines of colon cancer; method in brief: as §1
[10] = tested on: HL-60; assay: The concentration of compound required for 50% cell growth inhibition which was expressed in logarithmic form was measured on HL-60(TB) cell lines of Leukemia
Method in brief: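 NCI 60-line screen, sulforhodamine B read-out. Lines grown in RPMI 1640 with 5% fetal bovine serum and 2 mM L-glutamine, seeded at 5000–40 000 cells/well and left 24 h before drug. Drug exposure 48 h, then TCA fixation, 0.4% (w/v) SRB staining in 1% acetic acid, solubilization in 10 mM unbuffered Tris base and absorbance reading. GI50 reported as log value.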

[11] = tested on: COLO 205; assay: The concentration of compound required for 50% cell growth inhibition which was expressed in logarithmic form was measured on COLO 205 cell lines of colon cancer; method in brief: as §1
[12] = tested on: Malme-3M; assay: The concentration of compound required for 50% cell growth inhibition which was expressed in logarithmic form was measured on MALME-3M cell lines of Melanoma; method in brief: as §1
[13] = tested on: M14; assay: The concentration of compound required for 50% cell growth inhibition which was expressed in logarithmic form was measured on M14 cell lines of Melanoma; method in brief: as §1
[14] = tested on: HT-29; assay: The concentration of compound required for 50% cell growth inhibition which was expressed in logarithmic form was measured on HT-29 cell lines of colon cancer; method in brief: as §1
[15] = tested on: KM12; assay: The concentration of compound required for 50% cell growth inhibition which was expressed in logarithmic form was measured on KM12 cell lines of colon cancer; method in brief: as §1
[16] = tested on: SK-MEL-5; assay: The concentration of compound required for 50% cell growth inhibition which was expressed in logarithmic form was measured on SK-MEL-5 cell lines of Melanoma; method in brief: as §1
[17] = tested on: SK-MEL-28; assay: The concentration of compound required for 50% cell growth inhibition which was expressed in logarithmic form was measured on SK-MEL-28 cell lines of Melanoma; method in brief: as §1
[18] = tested on: SW-620; assay: The concentration of compound required for 50% cell growth inhibition which was expressed in logarithmic form was measured on SW-620 cell lines of colon cancer; method in brief: as §1
[19] = tested on: HCC 2998; assay: The concentration of compound required for 50% cell growth inhibition which was expressed in logarithmic form was measured on HCC2998 cell lines of colon cancer; method in brief: as §1

| Structure (SMILES) | GI50 [1] [nM] | GI50 [2] [nM] | GI50 [3] [nM] | GI50 [4] [nM] | GI50 [5] [nM] | GI50 [6] [nM] | GI50 [7] [nM] | GI50 [8] [nM] | GI50 [9] [nM] | GI50 [10] [nM] | GI50 [11] [nM] | GI50 [12] [nM] | GI50 [13] [nM] | GI50 [14] [nM] | GI50 [15] [nM] | GI50 [16] [nM] | GI50 [17] [nM] | GI50 [18] [nM] | GI50 [19] [nM] |
| --- | --- | --- | --- | --- | --- | --- | --- | --- | --- | --- | --- | --- | --- | --- | --- | --- | --- | --- | --- |
| CN(CCCN)CCCNc1ccc2ncn3c4ccccc4c(=O)c1c23 | 1450 | 661 | 813 | 1620 | 355 | 1780 | 1150 | 347 | 3470 | 282 | 1150 | 1620 | 1780 | 631 | 1070 | 1550 | 1550 | 631 | 1350 |
| CN(CCCNc1ccc2ncn3c4ccccc4c(=O)c1c23)CCCNc1ccc2ncn3c4ccccc4c(=O)c1c23 | 13800 | < 10 | < 10 | 8130 | < 10 | > 100000 | 145 | < 10 | 316 | 44.7 | 501 | 776 | > 100000 | 16.6 | 295 | 12900 | > 100000 | < 10 | 93.3 |
| CN(CCNc1ccc2ncn3c4ccccc4c(=O)c1c23)CCNc1ccc2ncn3c4ccccc4c(=O)c1c23 | 27500 | 2240 | 28200 | 21900 | 58900 | 8130 | 28200 | 95500 | 27500 | > 100000 | 22400 | 13200 | 4070 | 4370 | 2690 | 5890 | 2820 | 11200 | 25100 |
| CN(CCCNc1ccc2ncn3c4ccccc4c(=O)c1c23)CCCNc1ccc2ncn3c4ccc(C(C)(C)C)cc4c(=O)c1c23 | 1580 | 1230 | 724 | 1910 | 3090 | 1450 | 2880 | 6920 | 1780 | 4790 | 1740 | 1740 | 2040 | 1580 | 1550 | 1700 | 1820 | 1290 | 1700 |
| CN(CCCNc1ccc2ncn3c4ccccc4c(=O)c1c23)CCCNc1ccc2nnn3c4ccccc4c(=O)c1c23 | 51300 | < 10 | 17800 | 38000 | > 100000 | > 100000 |  | 5010 | 47.9 | 10200 | 372 | 12000 | > 100000 | < 10 | 30.9 | 17000 | 44700 | < 10 |  |
